Laboratory results as given in paper PMC5299035 (Drug development research, 2016).

Experiments:
Type in all cases: cell-based
FPR1 = molecular target: T1, FPR1 (Homo sapiens, UniProt P21462); assay: Ca2+ mobilization assay in FPR1-HL60 cells; settings: for Emax: read-out: Ca2+ flux FPR1-HL60 efficacy; for Ca2+ flux FPR1-HL60 efficacy: % of the response induced by 5 nM fMLF
T1 sequence (P21462 1-350): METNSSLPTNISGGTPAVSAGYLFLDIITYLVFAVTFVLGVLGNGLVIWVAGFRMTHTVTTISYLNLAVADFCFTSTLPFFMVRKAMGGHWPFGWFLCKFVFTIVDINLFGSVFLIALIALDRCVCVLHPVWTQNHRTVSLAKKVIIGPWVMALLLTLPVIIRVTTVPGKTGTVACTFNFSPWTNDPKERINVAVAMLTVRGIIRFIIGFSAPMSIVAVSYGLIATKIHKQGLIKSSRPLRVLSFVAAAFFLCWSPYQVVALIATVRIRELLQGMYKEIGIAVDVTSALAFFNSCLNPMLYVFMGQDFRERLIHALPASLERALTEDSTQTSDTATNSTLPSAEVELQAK
In short: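 FPR1-transfected HL60 cells were grown in RPMI 1640 with 10% heat-inactivated FCS, 10 mM HEPES and G418 (1 mg/mL). Cells were loaded with Fluo-4 AM (1.25 μg/mL final) for 30 min at 37 °C in the dark, then washed and seeded in HBSS+ at 2 × 10^5 cells/well. Fluorescence (485/538 nm) was read every 5 s for 240 s at room temperature after compound addition. Peak rise over baseline was set against 5 nM fMLF (100%). EC50 came from nonlinear regression of 5-6-point curves, mean of three independent experiments. No activity meant no response within 2 min (limits: efficacy >20%, EC50 <50 μM).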

FPR2 = molecular target: T2, FPR2 (Homo sapiens, UniProt P25090); assay: Ca2+ mobilization assay in FPR2-HL60 cells; settings: for Emax: read-out: Ca2+ flux FPR2-HL60 efficacy; for Ca2+ flux FPR2-HL60 efficacy: % of the response induced by 5 nM WKYMVm
T2 sequence (P25090 1-351): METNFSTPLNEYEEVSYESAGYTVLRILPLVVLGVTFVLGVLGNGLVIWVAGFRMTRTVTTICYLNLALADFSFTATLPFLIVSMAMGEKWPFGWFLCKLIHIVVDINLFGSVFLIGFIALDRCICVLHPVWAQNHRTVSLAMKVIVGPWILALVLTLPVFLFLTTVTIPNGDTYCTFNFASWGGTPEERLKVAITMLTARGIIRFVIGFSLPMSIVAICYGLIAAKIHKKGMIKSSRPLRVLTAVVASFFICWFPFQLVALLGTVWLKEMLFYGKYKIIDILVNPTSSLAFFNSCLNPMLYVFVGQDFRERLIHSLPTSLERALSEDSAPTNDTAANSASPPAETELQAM
In short: (§1)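 FPR2- or FPR3-transfected HL60 cells were grown in RPMI 1640 with 10% heat-inactivated FCS and G418 1 mg/mL. Cells were loaded with Fluo-4 AM (1.25 μg/mL final) for 30 min at 37 °C in the dark, washed, and seeded at 2 × 10^5 cells/well in HBSS+. Fluorescence (ex 485/em 538 nm) was read every 5 s for 240 s at room temperature. Peak rise over baseline was normalised to the reference agonist. EC50 came from 5-6-point nonlinear regression over three independent experiments.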

mouse neutrophils = assay: Ca2+ mobilization assay in mouse neutrophils; settings: for Ca2+ flux mouse neutrophils efficacy: % of the response induced by 10 nM WKYMVm; for Ca2+ flux mouse neutrophils EC50: N.A. = no activity (no response during first 2 min)
In short: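 Bone marrow was flushed from BALB/c mouse tibias and femurs and separated on a Percoll gradient (45/50/55/62/81%, 1600g, 30 min, 10 °C). Red cells were removed over Histopaque 1119. Neutrophils were loaded with Fluo-4 AM (1.25 μg/mL final) for 30 min at 37 °C, seeded in HBSS+ at 2 × 10^5 cells/well, and read at 485/538 nm every 5 s for 240 s at room temperature. Responses were normalized to 10 nM WKYMVm. EC50 came from nonlinear regression of 5-6-point curves, three experiments.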

human neutrophils = assay: Ca2+ mobilization assay in human neutrophils; settings: for EC50: Homo sapiens, Neutrophil, read-out: Ca2+ flux human neutrophils EC50; for Ca2+ flux human neutrophils efficacy: % of the response induced by 5 nM fMLF
In short: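 Neutrophils from healthy donors were purified by dextran sedimentation, Histopaque 1077 gradient and hypotonic red-cell lysis (>95% pure, >98% viable). After Fluo-4 AM loading (1.25 μg/mL final, 30 min, 37 °C, dark), cells were seeded at 2 × 10^5/well in HBSS with Ca2+/Mg2+. Fluorescence (485/538 nm) was tracked every 5 s for 240 s at room temperature. Maximum change over baseline was normalised, and EC50 came from a 5-6-point nonlinear fit.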

mouse Fpr2 = molecular target: T3, mouse Fpr2 (Mus musculus, UniProt O88536); assay: Ca2+ mobilization assay in mFpr2-RBL cells; settings: for Ca2+ flux mFpr2-RBL efficacy: % of the response induced by 10 nM WKYMVm; for Ca2+ flux mFpr2-RBL EC50: RBL cells transfected with mouse Fpr2, N.A. = no activity
T3 sequence (O88536 1-351): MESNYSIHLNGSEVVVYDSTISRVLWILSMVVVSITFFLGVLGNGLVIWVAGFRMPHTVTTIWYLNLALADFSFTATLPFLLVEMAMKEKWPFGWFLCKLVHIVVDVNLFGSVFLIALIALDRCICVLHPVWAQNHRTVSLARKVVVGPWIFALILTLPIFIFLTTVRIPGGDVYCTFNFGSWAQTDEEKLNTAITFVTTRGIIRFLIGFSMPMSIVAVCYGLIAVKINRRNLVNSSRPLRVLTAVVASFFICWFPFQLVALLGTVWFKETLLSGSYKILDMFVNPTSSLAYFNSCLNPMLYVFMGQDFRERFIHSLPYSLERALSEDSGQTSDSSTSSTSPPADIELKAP
In short: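 RBL-2H3 cells stably expressing mouse Fpr2 were grown in DMEM with 20% FBS, 10 mM HEPES and G418 (250 μg/ml). Fluo-4 AM (1.25 μg/mL final) was loaded for 30 min at 37 °C in the dark. Cells were seeded in HBSS+ at 2 × 10^5 cells/well, and fluorescence (485/538 nm) was read every 5 s for 240 s at room temperature. Peak rise was normalized to 10 nM WKYMVm (100%). EC50 came from nonlinear regression of 5-6-point curves over three independent experiments.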

mouse Fpr1 = molecular target: T4, mouse Fpr1 (Mus musculus, UniProt P33766); assay: Ca2+ mobilization assay in mFpr1-RBL cells; settings: for Ca2+ flux mFpr1-RBL EC50: RBL cells transfected with mouse Fpr1, N.A. = no activity; for Ca2+ flux mFpr1-RBL efficacy: % of the response induced by 10 nM WKYMVm
T4 sequence (P33766 1-364): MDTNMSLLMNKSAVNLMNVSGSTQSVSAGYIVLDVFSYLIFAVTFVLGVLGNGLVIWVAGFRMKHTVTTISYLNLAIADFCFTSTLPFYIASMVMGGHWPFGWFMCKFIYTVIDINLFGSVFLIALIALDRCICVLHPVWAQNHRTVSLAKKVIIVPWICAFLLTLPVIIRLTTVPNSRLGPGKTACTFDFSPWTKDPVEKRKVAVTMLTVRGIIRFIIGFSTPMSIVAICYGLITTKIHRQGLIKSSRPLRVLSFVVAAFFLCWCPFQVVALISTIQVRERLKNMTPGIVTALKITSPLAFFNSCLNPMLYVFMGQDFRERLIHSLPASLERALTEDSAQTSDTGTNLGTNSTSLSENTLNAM
In short: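 RBL-2H3 rat basophilic leukemia cells transfected with mouse Fpr1 were kept in DMEM with 20% FBS and G418 250 μg/ml. Cells were dye-loaded with Fluo-4 AM (1.25 μg/mL final) for 30 min at 37 °C and plated at 2 × 10^5/well in HBSS+. Fluorescence (485/538 nm) was followed every 5 s for 240 s at room temperature. Peak over baseline was normalised, and EC50 was taken by 5-6-point nonlinear regression, averaged from three independent experiments.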

FPR3 = molecular target: T5, FPR3 (Homo sapiens, UniProt P25089); assay: Ca2+ mobilization assay in FPR3-HL60 cells; settings: for Emax: read-out: Ca2+ flux FPR3-HL60 efficacy; for Ca2+ flux FPR3-HL60 efficacy: % of the response induced by 10 nM WKYMVm
T5 sequence (P25089 1-353): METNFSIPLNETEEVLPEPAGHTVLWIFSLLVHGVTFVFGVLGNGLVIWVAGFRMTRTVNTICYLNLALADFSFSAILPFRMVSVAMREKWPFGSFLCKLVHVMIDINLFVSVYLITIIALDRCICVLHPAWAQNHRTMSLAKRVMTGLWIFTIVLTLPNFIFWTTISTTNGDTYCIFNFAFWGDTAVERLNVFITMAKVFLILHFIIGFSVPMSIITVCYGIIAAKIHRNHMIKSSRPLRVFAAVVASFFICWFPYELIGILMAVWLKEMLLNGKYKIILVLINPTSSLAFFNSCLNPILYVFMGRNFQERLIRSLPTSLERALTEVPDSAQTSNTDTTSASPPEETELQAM
In short: as §1

Row | SMILES | EC50 (FPR1) | Emax (FPR1) | EC50 (FPR2) | Emax (FPR2) | Ca2+ flux mouse neutrophils efficacy (mouse neutrophils) | EC50 (human neutrophils) | EC50 (mouse Fpr2) | Ca2+ flux mFpr2-RBL efficacy (mouse Fpr2) | Ca2+ flux mFpr2-RBL EC50 (mouse Fpr2) | Ca2+ flux mFpr1-RBL EC50 (mouse Fpr1) | EC50 (FPR3) | Emax (FPR3) | Ca2+ flux mouse neutrophils EC50 (mouse neutrophils) | Ca2+ flux mFpr1-RBL efficacy (mouse Fpr1) | Ca2+ flux FPR3-HL60 efficacy (FPR3) | Ca2+ flux FPR1-HL60 efficacy (FPR1) | Ca2+ flux FPR2-HL60 efficacy (FPR2) | Ca2+ flux human neutrophils efficacy (human neutrophils)
1 | Cc1cc(=O)n(CC(=O)Nc2ccc(Br)cc2)nc1C [7a, N-(4-Bromophenyl)-2-[3,4-dimethyl-6-oxopyridazin-1(6H)-yl]acetamide] | 5700 ± 2100 nM | 110% | 510 ± 190 nM | 90% | 70% | 2000 ± 290 nM |  |  |  |  |  |  |  |  |  |  |  | 
2 | COc1cccc(Cc2c(-c3ccccc3)c(C)nn(CC(=O)Nc3ccc(Br)cc3)c2=O)c1 [4f, N-(4-Bromophenyl)-2-[5-(3-methoxybenzyl)-3-methyl-6-oxo-4-phenylpyridazin-1(6H)-yl]acetamide] |  | 160% |  |  | 95% | 5400 ± 260 nM | 28800 ± 5200 nM | 180% |  |  |  |  |  |  |  |  |  | 
3 | COc1cccc(Cc2c(C)c(C)nn(CC(=O)Nc3ccc(Br)cc3)c2=O)c1 [4a, N-(4-Bromophenyl)-2-[5-(3-methoxybenzyl)-3,4-dimethyl-6-oxopyridazin-1(6H)-yl]acetamide] |  | 85% |  | 80% |  | 6 ± 2 nM |  |  | complete inactivity | complete inactivity | 40 ± 11 nM | 165% | complete inactivity |  |  |  |  | 
4 | COc1ccc(Cc2c(C)c(C)nn(CC(=O)Nc3ccc(Br)cc3)c2=O)cc1 [4b, N-(4-Bromophenyl)-2-[5-(4-methoxybenzyl)-3,4-dimethyl-6-oxopyridazin-1(6H)-yl]acetamide] |  | 60% |  | 95% |  | 270 ± 25 nM |  |  | complete inactivity | complete inactivity | 130 ± 32 nM | 100% | complete inactivity |  |  |  |  | 
5 | CC1=NN(CC(=O)Nc2ccc(Br)cc2)C(=O)CC1c1ccccc1 (racemic) [(±)-6b, (±)N-(4-Bromophenyl)-2-[3-methyl-6-oxo-4-phenyl-5,6-dihydropyridazin-1(4H)-yl]acetamide] |  |  |  |  | 160% |  |  | 220% |  |  |  |  |  | 60% | 120% | 90% | 110% | 75%
6 | Cc1nn(CC(=O)Nc2ccc(Br)cc2)c(=O)cc1-c1ccccc1 [7b, N-(4-Bromophenyl)-2-[3-methyl-6-oxo-4-phenylpyridazin-1(6H)-yl]acetamide] |  |  | 150 ± 52 nM | 115% | 75% | 200 ± 56 nM |  |  |  |  | 970 ± 230 nM | 95% |  |  |  |  |  | 
7 | CC1=NN(CC(=O)Nc2ccc(Br)cc2)C(=O)CC1C (racemic) [(±)-6a, (±)N-(4-Bromophenyl)-2-[3,4-dimethyl-6-oxo-5,6-dihydropyridazin-1(4H)-yl]acetamide] |  |  |  |  |  |  |  |  |  |  |  |  |  | 70% | 150% | 60% | 120% | 115%
